Results: ChEMBL document CHEMBL1127698, “Matrix metalloproteinase inhibitors containing a (carboxyalkyl)amino zinc ligand: modification of the P1 and P2' residues” (J Med Chem, 1994)

Assays:
Interstitial collagenase = target: T1, Interstitial collagenase (Homo sapiens, UniProt P03956); experiment: Activity against human collagenase (MMP-1).
T1 sequence (P03956 whole entry): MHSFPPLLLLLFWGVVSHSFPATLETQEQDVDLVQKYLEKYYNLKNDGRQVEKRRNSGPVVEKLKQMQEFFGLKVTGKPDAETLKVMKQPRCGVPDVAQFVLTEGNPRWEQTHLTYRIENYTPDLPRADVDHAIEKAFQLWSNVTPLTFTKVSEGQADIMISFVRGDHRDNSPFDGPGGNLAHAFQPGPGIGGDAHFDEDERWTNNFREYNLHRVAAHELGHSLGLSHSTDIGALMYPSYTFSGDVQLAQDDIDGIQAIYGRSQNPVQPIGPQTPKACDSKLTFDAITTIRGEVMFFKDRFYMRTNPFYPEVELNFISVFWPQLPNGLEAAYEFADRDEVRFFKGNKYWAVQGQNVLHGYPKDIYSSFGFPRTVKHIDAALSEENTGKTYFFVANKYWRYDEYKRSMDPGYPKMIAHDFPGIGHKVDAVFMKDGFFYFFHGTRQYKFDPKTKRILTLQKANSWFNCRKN

Stromelysin-1 = Stromelysin-1 (Homo sapiens, UniProt P08254); experiment: Activity against human stromelysin (MMP-3).
Stromelysin-1, sequence (P08254 whole entry): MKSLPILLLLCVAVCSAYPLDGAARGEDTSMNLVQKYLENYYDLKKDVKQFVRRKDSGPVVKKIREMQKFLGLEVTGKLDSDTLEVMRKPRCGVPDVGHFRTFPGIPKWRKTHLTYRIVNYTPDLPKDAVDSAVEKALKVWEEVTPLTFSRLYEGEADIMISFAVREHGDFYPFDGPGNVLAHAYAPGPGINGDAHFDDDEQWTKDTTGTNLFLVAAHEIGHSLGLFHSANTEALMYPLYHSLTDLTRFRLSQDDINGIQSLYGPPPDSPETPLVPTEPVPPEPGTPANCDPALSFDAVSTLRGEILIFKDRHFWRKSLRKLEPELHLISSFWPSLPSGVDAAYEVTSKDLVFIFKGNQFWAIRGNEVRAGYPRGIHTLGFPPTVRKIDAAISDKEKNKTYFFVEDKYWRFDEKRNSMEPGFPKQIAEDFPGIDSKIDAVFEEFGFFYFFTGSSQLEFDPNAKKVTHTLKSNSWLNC
Summary of the method: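 Fluorogenic stromelysin assay: human enzyme 10 nM in pH 7.6 Tris buffer (200 mM NaCl, 5 mM CaCl2, 20 μM ZnSO4, 0.05% Brij 35). Inhibitors ran from 10 000 to 0.057 nM in 3-fold steps. Ki came from % inhibition vs log[inhibitor], with substrate far below Km.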

[1] = target: Matrix metalloproteinase-9 (Homo sapiens, UniProt P14780); experiment: Activity against human gelatinase (MMP-9).
Matrix metalloproteinase-9, sequence (P14780 whole entry): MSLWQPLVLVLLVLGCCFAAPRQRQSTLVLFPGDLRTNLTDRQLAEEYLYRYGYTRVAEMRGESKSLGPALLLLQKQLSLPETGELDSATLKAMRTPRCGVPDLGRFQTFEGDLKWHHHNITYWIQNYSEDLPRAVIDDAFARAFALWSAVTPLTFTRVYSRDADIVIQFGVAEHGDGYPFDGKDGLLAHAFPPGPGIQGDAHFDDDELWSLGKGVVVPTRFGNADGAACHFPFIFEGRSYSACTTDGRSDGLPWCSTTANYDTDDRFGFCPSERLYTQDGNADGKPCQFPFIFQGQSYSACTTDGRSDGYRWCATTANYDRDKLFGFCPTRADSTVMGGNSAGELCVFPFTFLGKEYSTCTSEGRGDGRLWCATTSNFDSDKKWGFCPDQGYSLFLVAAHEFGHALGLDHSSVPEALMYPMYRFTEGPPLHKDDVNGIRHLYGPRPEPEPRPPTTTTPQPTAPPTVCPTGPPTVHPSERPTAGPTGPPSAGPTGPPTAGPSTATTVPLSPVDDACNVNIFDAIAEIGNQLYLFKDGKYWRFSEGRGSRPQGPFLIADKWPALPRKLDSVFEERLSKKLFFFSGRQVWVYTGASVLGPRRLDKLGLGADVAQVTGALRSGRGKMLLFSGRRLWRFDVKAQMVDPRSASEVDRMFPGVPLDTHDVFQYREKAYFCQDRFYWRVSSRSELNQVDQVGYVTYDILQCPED
Summary of the method: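 Human gelatinase at 1 nM in pH 7.6 Tris buffer (200 mM NaCl, 5 mM CaCl2, 20 μM ZnSO4, 0.05% Brij 35), with inhibitors at 3-fold dilutions from 10 000 to 0.057 nM. Ki came from % inhibition vs log concentration, with substrate far below Km.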

[2] = Half-life period for the activity is tested at pH 6.8; format: ADME
Summary of the method: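 Inhibitor at 20 μM in 20 mM sodium phosphate, pH 6.8, held at 30 °C. Aliquots were injected every 3 h over 24 h onto C18 reverse-phase HPLC with a 5–60% acetonitrile gradient containing 0.1% TFA.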

SMILES	IC50 (Interstitial collagenase) [nM]	IC50 (Stromelysin-1) [nM]	IC50 [1] [nM]	half-life [2] [h]
CC(C)C[C@@H](N[C@H](CCN1C(=O)c2cc3ccccc3cc2C1=O)C(=O)O)C(=O)NC(C)c1ccccc1 (stereo not given in full)	74	4700	76	–
CNC(=O)[C@H](Cc1ccccc1)NC(=O)[C@H](CC(C)C)N[C@H](CCN1C(=O)c2cc3c(cc2C1=O)OCO3)C(=O)O	12	–	5	15.5
CCCOc1ccc2c(c1)C(=O)N(CC[C@@H](N[C@@H](CC(C)C)C(=O)N[C@@H](Cc1ccccc1)C(=O)NC)C(=O)O)C2=O	15	427	2.1	10.9
CNC(=O)[C@H](Cc1ccccc1)NC(=O)[C@H](CC(C)C)N[C@H](CCN1C(=O)c2cc3ccc(OC)cc3cc2C1=O)C(=O)O	36	–	–	–
CC(C)C[C@H](N[C@H](CCN1C(=O)c2cc3ccccc3cc2C1=O)C(=O)O)C(=O)N(C)Cc1ccccc1	37	1160	57	–
CNC(=O)[C@H](Cc1ccccc1)NC(=O)[C@H](CC(C)C)N[C@H](CCn1c(=O)c2cc3c(=O)[nH]c(=O)c3cc2c1=O)C(=O)O	38	2170	4.8	1.7
CNC(=O)[C@H](C)NC(=O)[C@H](CC(C)C)N[C@H](CCN1C(=O)c2cc3ccccc3cc2C1=O)C(=O)O	86	5630	69	–
CC(C)C[C@H](N[C@H](CCN1C(=O)c2cc3ccccc3cc2C1=O)C(=O)O)C(=O)NC(C)c1ccccc1 (stereo not given in full)	51	965	12	–
CC(C)C[C@H](N[C@H](CCN1C(=O)c2cc3ccccc3cc2C1=O)C(=O)O)C(=O)NCc1cccc(F)c1	41	1480	15	–
CC(C)C[C@H](N[C@H](CCN1C(=O)c2cc3ccccc3cc2C1=O)C(=O)O)C(=O)NCc1ccc(S(N)(=O)=O)cc1	70	295	6.7	–
CC(C)C[C@H](N[C@H](CCN1C(=O)c2cc3ccccc3cc2C1=O)C(=O)O)C(=O)N1CCCC1c1cccnc1 (stereo in doubt; 76)	164	4080	70	–
CNC(=O)[C@H](Cc1ccccc1)NC(=O)[C@H](CC(C)C)N[C@H](CCN1C(=O)c2ccc(-c3ccccc3)cc2C1=O)C(=O)O	19	216	4.5	7.8
CNC(=O)C(NC(=O)[C@H](CC(C)C)N[C@H](CCN1C(=O)c2cc3ccccc3cc2C1=O)C(=O)O)c1ccccc1 (stereo not given in full)	19	631	14	–
CC(C)C[C@H](N[C@H](CCN1C(=O)c2cc3ccccc3cc2C1=O)C(=O)O)C(=O)Nc1ccccc1	–	12500	101	–
CC(C)C[C@H](N[C@H](CCN1C(=O)c2cc3ccccc3cc2C1=O)C(=O)O)C(=O)N1CCc2ccccc2C1	84	2190	88	–
CNC(=O)[C@H](Cc1ccccc1)NC(=O)[C@H](CC(C)C)N[C@H](CCN1C(=O)c2cc3ccccc3cc2C1=O)C(=O)O	20	91	5	29
CNC(=O)[C@H](Cc1ccccc1)NC(=O)[C@H](CC(C)C)N[C@H](CCN1Cc2cc3ccccc3cc2C1=O)C(=O)O	211	7880	63	> 100
CC(C)C[C@H](N[C@H](CCN1C(=O)c2cc3ccccc3cc2C1=O)C(=O)O)C(=O)NC1CCCc2ccccc21 (stereo not given in full)	108	2470	75	–
CNC(=O)[C@H](Cc1ccc(O)cc1)NC(=O)[C@H](CC(C)C)N[C@H](CCN1C(=O)c2cc3ccccc3cc2C1=O)C(=O)O	29	72	3.8	–
CC(C)C[C@H](N[C@H](CCN1C(=O)c2cc3ccccc3cc2C1=O)C(=O)O)C(=O)NCc1ccccc1	87	1520	32	–

SMILES	IC50 (Interstitial collagenase) [nM]	IC50 (Stromelysin-1) [nM]	IC50 [1] [nM]	half-life [2] [h]
CNC(=O)[C@H](CC(C)C)NC(=O)[C@H](CC(C)C)N[C@H](CCN1C(=O)c2cc3ccccc3cc2C1=O)C(=O)O	49	1300	11	27
CC(C)C[C@H](N[C@H](CCN1C(=O)c2cc3ccccc3cc2C1=O)C(=O)O)C(=O)N1CCN(C)CC1	54	1890	70	–
CNC(=O)CNC(=O)[C@H](CC(C)C)N[C@H](CCN1C(=O)c2cc3ccccc3cc2C1=O)C(=O)O	370	> 10000	124	–
CNC(=O)[C@H](Cc1ccccc1)NC(=O)[C@H](CC(C)C)N[C@H](CCN1C(=O)c2ccccc2C1=O)C(=O)O	81	5970	59	10
CC(C)C[C@H](N[C@H](CCN1C(=O)c2cc3ccccc3cc2C1=O)C(=O)O)C(=O)N1CCCC1c1cccnc1 (stereo in doubt; 75)	44	960	18	–
CNC(=O)[C@H](Cc1ccccc1)NC(=O)[C@H](CC(C)C)N[C@H](CCN1C(=O)c2cc3ccccc3nc2C1=O)C(=O)O	22	518	7.5	1.7
CNC(=O)[C@H](CC(C)C)N[C@H](CCN1C(=O)c2cc3ccccc3cc2C1=O)C(=O)O	490	> 10000	706	–
CC(C)C[C@H](N[C@H](CCN1C(=O)c2cc3ccccc3cc2C1=O)C(=O)O)C(=O)N(C)C	86	> 10000	82	–
CNC(=O)[C@H](CCCN=C(N)N)NC(=O)[C@H](CC(C)C)N[C@H](CCN1C(=O)c2cc3ccccc3cc2C1=O)C(=O)O	152	481	27	–
CNC(=O)[C@H](Cc1ccccc1)NC(=O)[C@H](CC(C)C)N[C@H](CCN1C(=O)c2cccc3c(Br)ccc(c23)C1=O)C(=O)O	190	341	28	–
CC(C)C[C@H](NC(=O)[C@H](CC(C)C)N[C@H](CCN1C(=O)c2cc3ccccc3cc2C1=O)C(=O)O)C(=O)NCCN1CCOCC1	44	121	13	37
CNC(=O)[C@H](Cc1ccccc1)NC(=O)[C@H](CC(C)C)N[C@H](CCNC(=O)OCc1ccccc1)C(=O)O	–	3570	580	–
CC(C)C[C@H](N[C@H](CCN1C(=O)c2cc3ccccc3cc2C1=O)C(=O)O)C(=O)NCc1ccc(C(=O)O)cc1	56	178	74	–
CC(C)C[C@H](N[C@H](CCN1C(=O)c2cc3ccccc3cc2C1=O)C(=O)O)C(=O)NCCc1ccccc1	160	> 10000	35	–
CNC(=O)[C@H](Cc1ccccc1)NC(=O)[C@H](CC(C)C)N[C@H](CCNC(=O)c1ccc2ccccc2c1)C(=O)O	488	2340	49	> 100
CNC(=O)[C@H](Cc1ccccc1)NC(=O)[C@H](CC(C)C)N[C@H](CCN1C(=O)c2cc3ccccc3c(OC)c2C1=O)C(=O)O	54	1370	7.4	87
CC(C)C[C@H](N[C@H](CCN1C(=O)c2cc3ccccc3cc2C1=O)C(=O)O)C(=O)NCc1cccnc1	139	309	36	–
CC(C)C[C@H](N[C@H](CCN1C(=O)c2cc3ccccc3cc2C1=O)C(=O)O)C(=O)NCc1nnn(C)n1	270	2980	30	–
CNC(=O)[C@H](Cc1ccccc1)NC(=O)[C@H](CC(C)C)N[C@H](CCN1C(=O)c2cc3cccc(OC)c3cc2C1=O)C(=O)O	36	1400	15	7.2
